Bioassay records (PubChem)
Hits are enriched below; roughly 2.3% of the tested compounds scored in any of these assays.
ABCB1 block – human ABCB1 inhibition, ABCG2 as counter-screen; inhibition, % at 6.6 µM; AID 1326; CCRF-Adr cells, JC-1 efflux, flow cytometry; 190,000 compounds, 0.067% hits; P08183; in the data active means inhibition above about 40%;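 further: higher value means more JC-1 retained so stronger ABCB1 efflux block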
ABCG2 block – blocks JC-1 efflux by human ABCG2 transporter. Q9UNQ0. IgMXP3 cells, flow cytometry. inhibition, % at 6.6 µM. 190,000 compounds, 0.1% hits. AID 1325;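 active means inhibition above 80%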
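material = IgMXP3 (ABCG2) plus far-red-tagged CCRF-Adr (ABCB1) cells | amount = 3 million cells/mL, equal mix of both lines | also added = JC-1 transporter substrate | dosing = one concentration, 6.6 µM final | schedule = 10 min at 25 °C | measured by = flow cytometric JC-1 green MFI at 530 nm | read-out basis = percent efflux inhibition, scaled nicardipine 100% to DMSO 0%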
MEKK2mut PB1 HTS – signal of MEK5 binding to mutant human MEKK2 PB1 domain. percent response, % at 10 µM. bead flow cytometry, Alexa488-MEK5 binding to MEKK2 mutant. AID 1530. 290,000 compounds, 0.35% hits; in the data active means percent response above about 24%, passing the limit was not always enough
MEKK3 PB1 HTS – MEKK3-MEK5 PB1 interaction, increase or decrease. Q99759. bead-based flow cytometry, Alexa488-MEK5 binding to MEKK3; actives lie on both sides; 0 = blocked by unlabeled MEK5, 100 = vehicle. binding response (% of control), % at 10 µM. 290,000 compounds, 1.4% hits;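 active means binding response more than 3 SD above or below the average of its plate-row segment, actives on both sides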;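 further: Alexa488 bead fluorescence after subtracting the streptavidin-only scavenger bead signal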
MEKK2 WT-MEK5 – raises or lowers MEK5 binding to wildtype human MEKK2 PB1 domain. Q9Y2U5. bead flow cytometry, Alexa488-MEK5 binding to MEKK2 WT; actives lie on both sides. binding response (% of control), % at 10 µM. 290,000 compounds, 1.1% hits. AID 1531; in the data active means binding response below about 67% or above about 130%
MEKK2wt confirm – raises or lowers MEK5 binding to wildtype human MEKK2, retest; binding response (% of control), % at 10 µM; 5,900 compounds, 2.4% hits; shares compounds with MEKK3 PB1 HTS; bead flow cytometry, Alexa488-MEK5 binding to MEKK2 WT; actives lie on both sides; AID 1892; in the data active means binding response below about 16% or above about 210%; inactive means in between
MEKK2mut confirm – signal of MEK5 binding to mutant human MEKK2, retest; shares compounds with MEKK3 PB1 HTS; bead flow cytometry, Alexa488-MEK5 binding to MEKK2 mutant; percent response, % at 10 µM; 5,900 compounds, 2% hits; AID 1893; in the data active means percent response mostly above about 71%, no sharp cut-off; inactive means mostly below about 38%;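 further: higher means compound restores mutant binding toward wildtype level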
MEKK3 confirm – confirmation of inhibitors of MEK5 binding to human MEKK3 | shares compounds with MEKK3 PB1 HTS | bead flow cytometry, Alexa488-MEK5 binding to MEKK3; hits give low values | binding response (% of control), % at 10 µM | 5,900 compounds, 1.8% hits | AID 1894;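 active means binding response below 72% of control, or above a set upper limit, though filed actives all read lower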
Large screens that a line does not name were inactive (follow-up assays come after a bar, where shown); [ ] = another dose, or the depositor's remark.

Cc1nc(-c2ccccn2)nc(SCC(=O)N2CCOCC2)c1Cl	MEKK3 PB1 HTS 129 (no result: ABCB1 block, ABCG2 block) | MEKK2wt confirm inactive | MEKK2mut confirm inactive | MEKK3 confirm inactive
CCOC(=O)C(NC(=O)C1C(C)N1S(=O)(=O)c1ccc(C)cc1)C(=O)OCC (configuration not stated)	none (no result: ABCB1 block, ABCG2 block)
CCc1ccc(-c2nc(CN3CCC(C(=O)NCc4ccccc4OC)CC3)c(C)o2)cc1	MEKK2 WT-MEK5 156.0 | MEKK2wt confirm inactive | MEKK2mut confirm inactive | MEKK3 confirm inactive
CC(CCc1ccccc1)NC(=O)COC(=O)c1ccc(NC(N)=O)cc1 (configuration not stated)	none (no result: ABCB1 block, ABCG2 block)
CCN1CCN(c2cc(C)c3cc(NC(=O)c4ccc(OC)c(OC)c4)ccc3n2)CC1	MEKK2mut PB1 HTS 30 | MEKK2wt confirm inactive | MEKK2mut confirm inactive | MEKK3 confirm inactive
CCN(CC)c1ccc(/C=C(/C#N)c2nc3ccc(C)cc3[nH]2)c(OC(C)C)c1	MEKK2mut PB1 HTS 95 | MEKK2wt confirm inactive | MEKK2mut confirm inactive | MEKK3 confirm inactive
COC(=O)c1c(NC(=O)c2ccccc2)sc2c1CC(C)(C)NC2(C)C	none
COC(=O)c1ccccc1NC(=O)CSc1nncn1-c1ccccn1	none (no result: ABCB1 block, ABCG2 block)
CCOc1ccc(S(=O)(=O)n2ccnc2C)cc1	none (no result: ABCB1 block, ABCG2 block)
Nn1cnnc1N/N=C\c1ccc(-c2ccccc2[N+](=O)[O-])o1	MEKK3 PB1 HTS 156 | MEKK2wt confirm inactive | MEKK2mut confirm inactive | MEKK3 confirm inactive
Cc1[nH]c2ccccc2c1/C=C/c1nc2ccccc2c(=O)n1-c1cccc([N+](=O)[O-])c1	none
COc1ccccc1C(c1nnnn1Cc1ccco1)N1CCN(c2cccc(C)c2C)CC1 (configuration not stated)	MEKK3 PB1 HTS 49.0[inhibitor] | MEKK2wt confirm inactive | MEKK2mut confirm inactive | MEKK3 confirm inactive
CC(=O)Nc1ccc(S(=O)(=O)NC2(C(F)(F)F)NC(=O)N(Cc3ccccc3)C2=O)cc1 (configuration not stated)	none (no result: ABCB1 block, ABCG2 block)
Oc1ccccc1N1CCN(C(c2ccccc2)c2ccccc2)CC1	none (no result: ABCB1 block, ABCG2 block)
Cc1cccc(NC(=S)NCCc2c[nH]c3ccccc23)c1	MEKK3 PB1 HTS 128 | MEKK2wt confirm inactive | MEKK2mut confirm inactive | MEKK3 confirm inactive
Cc1c(CCO)c(=O)[nH]n1S(=O)(=O)c1ccc([N+](=O)[O-])cc1	none (no result: ABCB1 block, ABCG2 block)
Cc1csc(SCC(=O)Nc2sccc2C(N)=O)n1	MEKK3 PB1 HTS 2.0[inhibitor], MEKK2 WT-MEK5 1.0[inhibitor] | MEKK2wt confirm inactive | MEKK2mut confirm inactive | MEKK3 confirm inactive
Cn1c(=O)n(C)c2cc(S(=O)(=O)NCCOCCO)ccc21	MEKK3 PB1 HTS 2.0[inhibitor], MEKK2 WT-MEK5 -1.0[inhibitor] | MEKK2wt confirm inactive | MEKK2mut confirm inactive | MEKK3 confirm inactive
CCN(CC)CCN1C(=O)/C(=C\c2ccc(Cl)c([N+](=O)[O-])c2)SC1=Nc1ccc(OC)cc1	MEKK2mut PB1 HTS 36, MEKK2 WT-MEK5 197 (no result: ABCB1 block, ABCG2 block) | MEKK2wt confirm inactive | MEKK2mut confirm inactive | MEKK3 confirm inactive
CCCC1/C(=N/O)CC(c2ccccc2)NC1c1ccccc1 (configuration not stated)	MEKK3 PB1 HTS 4.0[inhibitor], MEKK2 WT-MEK5 7.0[inhibitor] | MEKK2wt confirm inactive | MEKK2mut confirm inactive | MEKK3 confirm inactive
CSCC[C@H](NC(=O)c1cc([N+](=O)[O-])ccc1Cl)c1nc2ccccc2[nH]1	MEKK3 PB1 HTS 143 | MEKK2wt confirm inactive | MEKK2mut confirm inactive | MEKK3 confirm inactive
c1ccc(Nc2nc(N3CCCC3)nc(N3CCOCC3)n2)cc1	none (no result: ABCB1 block, ABCG2 block)
O=C(CCn1nnnc1CN1CCOCC1)N1CCC(c2ccccc2F)C1 (configuration not stated)	none (no result: ABCB1 block, ABCG2 block)
Cc1csc(-c2cnn(-c3ccccc3)c2NC(=O)c2cccc(C(F)(F)F)c2)n1	MEKK3 PB1 HTS 131 | MEKK2wt confirm inactive | MEKK2mut confirm inactive | MEKK3 confirm inactive
